Measured values published in ChEMBL document CHEMBL1157328, “Linear sesquiterpene lactones from Anthemis auriculata and their antibacterial activity” (2006).
In brackets after ≈: the same amount, converted by molar mass.

Assays:
Proteus mirabilis = experiment: Antibacterial activity against Proteus mirabilis isolate after 48 hrs by serial dilution technique; type: functional
How it was run: (§1)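 Broth microdilution MIC in 96-well plates. Compounds dissolved at 10 mg/mL in DMSO, diluted in nutrient medium to 1000 μg/mL, tested at final […] in serial dilution. Bacteria grown overnight at 37 °C in TSB (~10^9 cells/mL), adjusted with sterile saline to ~1.0×10^5 per well. Plates incubated 48 h at 37 °C.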

Escherichia coli = experiment: Antibacterial activity against Escherichia coli ATCC 35218 after 48 hrs by serial dilution technique; type: functional; settings: ATCC 35218, 48 h; how it was run: as §1
Pseudomonas tolaasii = experiment: Antibacterial activity against Pseudomonas tolaasii after 48 hrs by serial dilution technique; type: functional; how it was run: as §1
Bacillus cereus = experiment: Antibacterial activity against Bacillus cereus isolate after 48 hrs by serial dilution technique; type: functional; how it was run: as §1
Micrococcus luteus [1] = experiment: Antibacterial activity against Micrococcus luteus isolate after 48 hrs by serial dilution technique; type: functional; how it was run: as §1
Candida albicans = experiment: Antifungal activity against Candida albicans isolate after 72 hrs by serial dilution technique; type: functional
How it was run: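 Candida albicans clinical isolate kept on Sabouraud agar at +4 °C, subcultured monthly. Compounds dissolved at 10 mg/mL in DMSO, diluted in medium to 1000 μg/mL, tested at final […] by serial microdilution in 96-well plates. Inoculum adjusted with saline to ~1.0×10^5 per well. Incubated 72 h at 28 °C. MIC recorded.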

Micrococcus luteus [2] = experiment: Antibacterial activity against Sarcina lutea ATCC 9341 after 48 hrs by serial dilution technique; type: functional; settings: ATCC 9341, 48 h; how it was run: as §1
Staphylococcus aureus = experiment: Antibacterial activity against Staphylococcus aureus ATCC 6538 after 48 hrs by serial dilution technique; type: functional; settings: ATCC 6538, 48 h; how it was run: as §1
Salmonella enteritidis = experiment: Antibacterial activity against Salmonella enteritidis ATCC 13076 after 48 hrs by serial dilution technique; type: functional, Salmonella enterica subsp. enterica serovar Enteritidis; settings: Salmonella enterica, ATCC 13076, 48 h; how it was run: as §1
Pseudomonas aeruginosa = experiment: Antibacterial activity against Pseudomonas aeruginosa isolate after 48 hrs by serial dilution technique; type: functional; how it was run: as §1
[3] = system: Agrobacterium tumefaciens; experiment: Antibacterial activity against Agrobacterium tumefaciens A281 after 48 hrs by serial dilution technique; type: functional; settings: A281, 48 h; how it was run: as §1

| Structure (SMILES) | MIC (Proteus mirabilis) | MIC (Escherichia coli) | MIC (Pseudomonas tolaasii) | MIC (Bacillus cereus) | MIC (Micrococcus luteus [1]) | MIC (Candida albicans) | MIC (Micrococcus luteus [2]) | MIC (Staphylococcus aureus) | MIC (Salmonella enteritidis) | MIC (Pseudomonas aeruginosa) | MIC [3] |
| --- | --- | --- | --- | --- | --- | --- | --- | --- | --- | --- | --- |
| C=C1C(=O)OC[C@H]1[C@@H](O)/C=C(\C)CC(=O)C=C(C)C | 189 µM (≈ 50 µg/mL) | 189 µM (≈ 50 µg/mL) | 189 µM (≈ 50 µg/mL) | 94.7 µM (≈ 25 µg/mL) | 94.7 µM (≈ 25 µg/mL) | 189 µM (≈ 50 µg/mL) | 47 µM (≈ 12.4 µg/mL) | 47 µM (≈ 12.4 µg/mL) | 189 µM (≈ 50 µg/mL) | 189 µM (≈ 50 µg/mL) | 94.7 µM (≈ 25 µg/mL) |
| C=C1C(=O)OC[C@H]1[C@H](/C=C(\C)CC(=O)C=C(C)C)OC(C)=O | 163 µM (≈ 50.1 µg/mL) | 81.7 µM (≈ 25 µg/mL) | 163 µM (≈ 50.1 µg/mL) | 81.7 µM (≈ 25 µg/mL) | 81.7 µM (≈ 25 µg/mL) | 81.7 µM (≈ 25 µg/mL) | 40.8 µM (≈ 12.5 µg/mL) | 81.7 µM (≈ 25 µg/mL) | 163 µM (≈ 50.1 µg/mL) | 163 µM (≈ 50.1 µg/mL) | 81.7 µM (≈ 25 µg/mL) |
| C=C1CC[C@]2(C)CC[C@]3(C)[C@H](CC[C@@H]4[C@@]5(C)CC[C@H](O)C(C)(C)[C@@H]5CC[C@]43C)[C@@H]2[C@@H]1C | 117 µM (≈ 50.1 µg/mL) | 117 µM (≈ 50.1 µg/mL) | 117 µM (≈ 50.1 µg/mL) | 58.7 µM (≈ 25 µg/mL) | 58.7 µM (≈ 25 µg/mL) | 117 µM (≈ 50.1 µg/mL) | 14.7 µM (≈ 6.27 µg/mL) | 29.3 µM (≈ 12.5 µg/mL) | 117 µM (≈ 50.1 µg/mL) | 117 µM (≈ 50.1 µg/mL) | 29.3 µM (≈ 12.5 µg/mL) |
| C=C1C(=O)OCC1C/C=C(\C)CC(=O)C=C(C)C (stereo not drawn) [ANTHECOTULIDE] | 202 µM (≈ 50.2 µg/mL) | 101 µM (≈ 25.1 µg/mL) | 202 µM (≈ 50.2 µg/mL) | 51 µM (≈ 12.7 µg/mL) | 101 µM (≈ 25.1 µg/mL) | 101 µM (≈ 25.1 µg/mL) | 51 µM (≈ 12.7 µg/mL) | 101 µM (≈ 25.1 µg/mL) | 202 µM (≈ 50.2 µg/mL) | 202 µM (≈ 50.2 µg/mL) | 101 µM (≈ 25.1 µg/mL) |
| c1ccc(-c2ccc(C(c3ccccc3)n3ccnc3)cc2)cc1 (stereo not drawn) [BIFONAZOLE] |  |  |  |  |  | 644 µM (≈ 200 µg/mL) |  |  |  |  |  |
| COC(=O)c1ccc(O)c(OC)c1 [METHYL VANILLATE] |  | 275 µM (≈ 50 µg/mL) | 275 µM (≈ 50 µg/mL) | 137 µM (≈ 25 µg/mL) | 137 µM (≈ 25 µg/mL) | 275 µM (≈ 50 µg/mL) | 137 µM (≈ 25 µg/mL) | 137 µM (≈ 25 µg/mL) | 275 µM (≈ 50 µg/mL) |  | 275 µM (≈ 50 µg/mL) |
| CN[C@@H]1[C@H](O[C@H]2[C@H](O[C@H]3[C@H](O)[C@@H](O)[C@H](N=C(N)N)[C@@H](O)[C@@H]3N=C(N)N)O[C@@H](C)[C@]2(O)C=O)O[C@@H](CO)[C@H](O)[C@H]1O [STREPTOMYCIN] | 137 µM (≈ 79.8 µg/mL) | 68.6 µM (≈ 39.9 µg/mL) | 137 µM (≈ 79.8 µg/mL) | 34.3 µM (≈ 19.9 µg/mL) | 34.3 µM (≈ 19.9 µg/mL) |  | 34.3 µM (≈ 19.9 µg/mL) | 34.3 µM (≈ 19.9 µg/mL) | 137 µM (≈ 79.8 µg/mL) |  | 68.6 µM (≈ 39.9 µg/mL) |
